This is an account of results in ChEMBL document CHEMBL5113496, “A systematic exploration of boceprevir-based main protease inhibitors as SARS-CoV-2 antivirals” (Eur J Med Chem, 2022).

As usually defined, the EC50 is the concentration giving half of the maximal effect. A word on the CC50: it is the concentration giving 50% cytotoxicity.

The subject of data set [1] is SARS-CoV-2. Put plainly: Antiviral activity against SARS-CoV2 USA-WA1/2020 infected in African green monkey Vero E6 cells assessed as reduction in viral plaques incubated for 3 days by plaque reduction neutralization test. It counts as functional, organism-based. As to conditions: Severe acute respiratory syndrome coronavirus 2, USA-WA1/2020, Vero C1008, 72 h. (In general: In a plaque reduction assay, fewer plaques than in the control indicate reduced infectivity or spread.)

Data set [2] concerns SARS-CoV-2. Description: Antiviral activity against SARS-CoV2 Beta infected in African green monkey Vero E6 cells assessed as reduction in viral plaques incubated for 3 days by plaque reduction neutralization test. It counts as functional, organism-based. As to conditions: Severe acute respiratory syndrome coronavirus 2, Beta, Vero C1008, 72 h.
Data set [3] deals with SARS-CoV-2. Description: Antiviral activity against SARS-CoV2 Delta infected in African green monkey Vero E6 cells assessed as reduction in viral plaques incubated for 3 days by plaque reduction neutralization test. It counts as functional, organism-based. As to conditions: Severe acute respiratory syndrome coronavirus 2, Delta, Vero C1008, 72 h.
The nature of data set [4]: Cytotoxicity against HEK293T/17 cells assessed as inhibition of cell growth incubated for 48 hrs by MTT assay. The format is toxicity, cell-based. As to conditions: human, hek293t/17, 48 h. In outline: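 293T cells seeded and held 24 h at 37 °C, 5% CO2, then exposed in triplicate for 48 h to a range of compound concentrations. Compounds were taken from DMSO stocks and diluted in culture medium. Viability was read by MTT. CC50 was taken from normalised % viability plotted against log10 concentration.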
A general note: Tetrazolium dyes change colour on reduction, which living cells bring about.

Consider `C[C@@H](OC(C)(C)C)[C@H](NC(=O)OCc1ccccc1)C(=O)N1C[C@H]2[C@@H]([C@H]1C(=O)N[C@H](C=O)C[C@@H]1CCNC1=O)C2(C)C`, for which the EC50 in the data set on SARS-CoV-2 [1] came out at 1.08 µM; in the data set on SARS-CoV-2 [2] it was 2.28 µM; in the data set with SARS-CoV-2 [3], 0.75 µM. For the same molecule, the CC50 in data set [4] turned out to be 163 µM.

With `CC(C)(C)[C@H](NC(=O)OCc1ccccc1)C(=O)N1C[C@H]2[C@@H]([C@H]1C(=O)N[C@H](C=O)C[C@@H]1CCNC1=O)C2(C)C`, the EC50 in the data set on SARS-CoV-2 [1] was determined as 2.94 µM; in the data set with SARS-CoV-2 [2], 0.86 µM; in the data set with SARS-CoV-2 [3], 1.04 µM. Also, the CC50 in data set [4] was found to be 144 µM.

On to `CC(C)(C)OC(=O)N[C@H](C(=O)N1C[C@H]2[C@@H]([C@H]1C(=O)N[C@H](C=O)C[C@@H]1CCNC1=O)C2(C)C)C(C)(C)C`, for which the EC50 with SARS-CoV-2 [1] came to 0.61 µM; in the data set on SARS-CoV-2 [3], 1 µM. Besides, the CC50 in data set [4] turned out to be 34.2 µM.
